Measurements: the EternaBench riboswitch data

Test system: MS2 coat protein
Assay: apparent Kd, MS2 coat protein; higher = weaker binding; RNA-MaP array
How it was run: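 Apparent Kd is the median of per-cluster binding-curve fits for designed RNAs transcribed from sequenced DNA templates on an Illumina sequencing chip. The RNAs were incubated at room temperature with fluorescently labeled MS2 coat protein at 1.5 nM to 3 μM, with or without input ligand, and designs measured on fewer than 10 clusters were excluded.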

[1] = designed as: OFF switch for flavin mononucleotide, no ligand
[2] = ligand present: flavin mononucleotide, designed as: OFF switch for flavin mononucleotide
[3] = designed as: ON switch for flavin mononucleotide, no ligand
[4] = ligand present: flavin mononucleotide, designed as: ON switch for flavin mononucleotide
[5] = designed as: ON switch for theophylline, no ligand
[6] = ligand present: theophylline, designed as: ON switch for theophylline
[7] = designed as: ON switch for tryptophan, no ligand
[8] = ligand present: tryptophan, designed as: ON switch for tryptophan

Row | Sequence | apparent Kd [1] [nM] | apparent Kd [2] [nM] | apparent Kd [3] [nM] | apparent Kd [4] [nM] | also measured
1 | ACGAAGUGAGGAUAUACAUGAGGAUCACCCAUGUGCCCAGGGUGUGAUUGUAAAGAACGUAGAAGGCACAAUAG | 594 | 132 |  |  | 
2 | GACAAUAAUUCAACAAUCAAAAUAGUGGGACGAGGACCGGUACGGCCGCCACUCGCUGAAGCACAUGAGGAUCACCCAUGUCUAA |  |  |  |  | apparent Kd (designed as: OFF switch for tryptophan, no ligand): 17.2 nM; apparent Kd (ligand present: tryptophan, designed as: OFF switch for tryptophan): 17.8 nM
3 | CGAUGGGUAACAGGAUAUGAAUGGAAACCUCCAGUGUUGAGCACUUACAUGAGGAUCACCCAUGUUCAGAAGGGUUUGUGAUUG |  |  | 38.9 | 59.9 | 
4 | UCAUGGUCUGGAGAGAGAAUUACAUGAGGAUCACCCAUGUGCAGAAGGAGUUAUCGCACAACAAACUAGGAUAUGCCAAGAAUU |  |  | 98.1 | 152 | 
5 | CCCGACGAGCCUGAGAUUAAGUAAGCGGAUACCAGAGAUAGGUAGCUCCCUUGGCAGCCGUGGACAUGAGGAUCACCCAUGUCAC |  |  |  |  | apparent Kd (designed as: OFF switch for theophylline, no ligand): 11.1 nM; apparent Kd (ligand present: theophylline, designed as: OFF switch for theophylline): 11.2 nM
6 | CUGGGCCAAUAGAAGGGCGGGAGCGCAGGUGAUCAAACCUAUUACAUGAGGAUCACCCAUGUAACGCAGGAUAUAUCGGUUUUA | 25.4 | 48 |  |  | 
7 | UUACAAAACCAGAAGGUCUAAAAGAUUAAAUGAGAAGGAUAUGGCUAAACAUGAGGAUCACCCAUGUAGAAAACGAUACGUGAU |  |  | 37.8 | 29.9 | 
8 | UAACGUACAAAAGGAUAUGCCAAUAGAAAGAUCUUACAAUAAACACAUGAGGAUCACCCAUGUAAGCAGAAGGUUUGGAAACAA | 12.4 | 10.2 |  |  | 
9 | GCACUAGAGCAAGGAUAUAUAUCGGAAUCUACAUGAGGAUCACCCAUGUGUGUGACUUCUCGCAGAUAGAAGGUGCUCGCUGAC | 433 | 206 |  |  | 
10 | GGGAAACAUGAGGAUCACCCAUGUAAGGAUAUAGAAGAUUCAACAUUCAAGAAUGAGACUAGAAGGUACAGAUC | 20.2 | 17.9 |  |  | 
11 | AAGAGACAUGAGGAUCACCCAUGUGUUGAUACCAGAAACACAAAGUUCCCUUGGCAGCAAAUCUGAGCGAAACGAUCUAGAGCGC |  |  |  |  | apparent Kd [5]: 48.4 nM; apparent Kd [6]: 74.5 nM
12 | GGCCCACAUGAGGAUCACCCAUGUGUGGAUACCAGCCUCAUUUAGGGCCCUUGGCAGCCAGAUAGUAACAAGUCCGAAACACAGA |  |  |  |  | apparent Kd [5]: 93.3 nM; apparent Kd [6]: 94.1 nM
13 | CCUCAAAGACAGAAGGAAGGUCCGCUACUAGCAGUAACAACAUGAGGAUCACCCAUGUCAAUACCUUAGGAUAUGUAAGAACGC |  |  | 71.2 | 16.5 | 
14 | AUUAACAUGAGGAUCACCCAUGUGGCCCACCGAGGACCGGUACGGCCGCCACUCGUCGGAAAGGCUAAAUUUAUGAAGUCCAAAA |  |  |  |  | apparent Kd [7]: 18.7 nM; apparent Kd [8]: 16.1 nM
15 | GCGACUUUUACCGAGGAUAUGUCGUGACACACAUGAGGAUCACCCAUGUUUCUAAGUCCUGGAAUACAGAAGGCGGUAUUAAUACA |  |  | 7.53 | 5.42 | 
16 | AAUACAUGAGGAUCACCCAUGUUGACAUCAUGAGCCAACCUUAGAAGGACUUUAAUGACGCUCGAGUAGGAUAUAAGGCAAGUU |  |  | 13.7 | 12 | 
17 | UACUUGAAGUUGCAGGAUAUUUAGGAUCUAACAUGAGGAUCACCCAUGUUAUAUGAGAGACGUAUAAAGAAGGGCAGCGUGAUAGA |  |  | 9.4 | 5.9 | 
18 | ACUCGACAUGAGGAUCACCCAUGUCAGGAUAUCUGAGUGUGGCCUCCUACUAAACUAUAGAGAAGGGACAAUGG | 10.3 | 11 |  |  | 
19 | CAGUGAGCCAAGAAGGUUGCUGACGAUAGUGGCAAAGGAUAUUGAGGGCGCAAUCAUUUACAUGAGGAUCACCCAUGUUCUUAC |  |  | 35.4 | 17.5 | 
20 | GUCAACGAAGGAUAUACAGGGAUACCCGUCGAGUACGGAGCACAUGAGGAUCACCCAUGUAGAAGGUCGGUGUG | 52 | 142 |  |  | 
21 | GGUUUGAACAAGAAGGUGAGUCACGAGACCCUGGGAUCUCGGGACAUGAGGAUCACCCAUGUCGUCAAGGAUAUUGUGGUGUUU |  |  | 769 | 191 | 
22 | UGUCCGUGAUCGGCCGCCACUCAACAAACCUGUGGAAACUGACAUGAGGAUCACCCAUGUUCUUGGAGGACCGGGAUUGCUUCGA |  |  |  |  | apparent Kd [7]: 14.6 nM; apparent Kd [8]: 17.3 nM
23 | AGUCGUUAACGGCGCAACACAUGAGGAUCACCCAUGUGCUAUGAGGAUAUCCGGGUGUACAAGCCGGAGAAGGCAUCGUUCUUU |  |  | 10.6 | 9.55 | 
24 | AUUAGCAAGUCAUAGGAUAUGAAGCCACUUACAUGAGGAUCACCCAUGUAAUUCCGGGUCCCGCCUCAGAAGGAUGACGUAAUAGG |  |  | 17.1 | 7.12 | 

Row | Sequence | apparent Kd [1] [nM] | apparent Kd [2] [nM] | apparent Kd [3] [nM] | apparent Kd [4] [nM] | also measured
25 | UGUAUGUUAGGAUAUAGUGUGACACUGUAAUUGCUCGGCACCUAGAAGGAACAUGAGGAUCACCCAUGUGGUGG | 337 | 244 |  |  | 
26 | GGGUAACCAGUUAGGAUAUUGAAUAGUUUGAUGUUCAAGAAGGAACAUGAGGAUCACCCAUGUAUGGGACUAGA | 139 | 174 |  |  | 
27 | GCAACCCUGCAGAAGGGCGGGUGUACAUGAGGAUCACCCAUGUUAUCAGCAAAGUAGCUGGAUACGCAGGAUAUGCAGUCGAGU |  |  | 164 | 29.6 | 
28 | GAAACAUUAGAAGGAUAUGAUACGAACACCGGGUACAUGAGGAUCACCCAUGUUCAGAAAUAAUAUCAGAAGGUCAGCAACAAA |  |  | 985 | 418 | 
29 | UAAACAUGAGGAUCACCCAUGUAUUGGAGUAACCGCAAGAGGAGAAGGACCGGAGUGAGAUUAUGGUAGGAUAUCCCAACUACA |  |  | 17.6 | 12.1 | 
30 | AAUUCAAGGGUUAGGAUAUUCAAUAUAAAAUACUAGAAGAAGGAACAUGAGGAUCACCCAUGUUAUAGUGAUCU | 27.1 | 32.1 |  |  | 
31 | ACCAGGUCAGGAUAUAGUUGGCAUUUGGCUGUGCCUCACUACUAGAAGGGACAUGAGGAUCACCCAUGUUGGGC | 28.6 | 50.5 |  |  | 
32 | GUAUGGGCGUAACAUGAGGAUCACCCAUGUCCGAAUGCGAUGAGAAGGCCACAUAGUUGGCUGAUGGAGGAUAUCAAAGUAUAU | 97.9 | 70.8 |  |  | 
33 | GCGCGCGGUGGCGGUCAACAUGAGGAUCACCCAUGUGUGAACAGAAGGCGCGUAUGCUACCAUGGCGAGGAUAUGUUGGGUCAG | 5.95 | 5.99 |  |  | 
34 | AUAAUCCCUGUUCAGAGACAUGAGGAUCACCCAUGUUUAACGAGAAGGUGAGUGCGACGGCGUCUCAAGGAUAUCGACGUGACC | 9.05 | 10.4 |  |  | 
35 | CUGACGUAACAUGAGGAUCACCCAUGUUUGGCGCUAUAGCAACAGGAUAUUCCGCUCACGGAGCUGAAGAAGGGUUACAGUCAC |  |  | 14 | 8.37 | 
36 | AAACAUGAGGAUCACCCAUGUCGUCCAAUGUAGGCCUAUUGCGAGGAUAUCAUGUCCCAACUACGUGAGAAGGCGCGACUACCA | 15.2 | 12.5 |  |  | 
37 | UAUUUGGCGCUAGGAUAUAAAGGAACUAUUUAAUUAGAAGGAGCACGGGAACCUGAGGUACAUGAGGAUCACCCAUGUCUGAUA |  |  | 17.6 | 19.1 | 
38 | CCGUUUGAUCAGAAGGAACCAGUCGAACCAUGUGACAGACAUGAGGAUCACCCAUGUUCGCGCGGUUAGGAUAUGACAGCUCAG | 13.2 | 64.5 |  |  | 
39 | AUAAACCUAGGAUAUACCAGGACGAUUCAACAAGAAAACGAACAUGAGGAUCACCCAUGUAGAAGGAGGGAAAG | 20.5 | 25.3 |  |  | 
40 | CACGAACAUGAGGAUCACCCAUGUCAGGAUAUCGUGCUAAUCCCAUAAUCGGCGCGCACGAGAAGGGACCAGGG | 12.7 | 19.6 |  |  | 
41 | GUUUACAAUGUCAGGAUAUCACAGCGUACAAAUGUUGAGAAGGGACAUGAGGAUCACCCAUGUACACACCUCUU | 8.04 | 9.29 |  |  | 
42 | GCAUUAGAGGACACAUGAGGAUCACCCAUGUGCAUCAUCAGAUAGGAUAUCUUAACAGAAAUUUGAGAGAAGGAUCGUGUUCGG | 7.84 | 7.53 |  |  | 
43 | AGGGACAUGAGGAUCACCCAUGUUGAAACUCGAGGACCGGUACGGCCGCCACUCGUAUAAUCGAUGUCCAUUUGGGAUUCCGGCU |  |  |  |  | apparent Kd [7]: 25.3 nM; apparent Kd [8]: 24.2 nM
44 | CAGCCGGCCUAGAAGGUCGAAAUCCAAAUCGUCGAAGGAUAUAGGUCCAGAAAACAAUUACAUGAGGAUCACCCAUGUAUCCUG |  |  | 21.5 | 14.2 | 
45 | CGGUGUGCAGAGGAUAUCGGCGUUUUCUCACAUCGAGAAGGCUGCACAUGAGGAUCACCCAUGUAUCUUUAGGA | 58.6 | 189 |  |  | 
46 | GUGAUCAUCCGAGGAUAUUUUUCAUAGGCAUAAGGGGACAUGAGGAUCACCCAUGUAAACACCAUAAAGAAGGCGGGGCAGACC | 20 | 15.3 |  |  | 
47 | GGCCUUGUUGUUAUAGGACAUGAGGAUCACCCAUGUAUAUGUAAGGAUAUGAAUCGUAAGACGCAUCAGAAGGUACAGUACUGG | 122 | 55.8 |  |  | 
